≈ marks a conversion by molar mass, not a printed value. Calls of active or inactive are those of the source.
How the values were obtained:
Tubulin (Homo sapiens) = Tubulin (Homo sapiens) (UniProt P68371+Q9H4B7+P0DPH7+P68366+Q13509+Q71U36+P04350+Q3ZCM7+P07437+P68363+Q9BQE3+Q6PEY2+Q13885+Q9BVA1+Q9BUF5); experiment: Inhibition of brain tubulin polymerization (unknown origin) at 37 degC by spectrophotometry
Mus musculus [1] = experiment: Toxicity in PS mouse allografted with mouse P388 cells assessed as change in body weight at 6.2 ug/kg relative to control; format: organism-based; conditions: in vivo, 0.0062 mg/kg
How it was run: (§1)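 P388 (PS) leukemia in mice, 6 mice per dose group. Weight change is the difference in grams between treated and control animals. Survivors are recorded on toxicity day, normally 4 days after the first injection.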

Mus musculus [2] = experiment: Toxicity in PS mouse allografted with mouse P388 cells assessed as survival at 1.6 ug/kg after 4 days; format: organism-based; conditions: in vivo, 0.0016 mg/kg, 96 h
How it was run: (§2)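 PS (P388) leukemic mice, six started per dose group. Toxicity scored as survivors on the toxicity day over the number of mice started. The toxicity day is normally 4 days after the first injection.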

Mus musculus [3] = experiment: Toxicity in PS mouse allografted with mouse P388 cells assessed as survival at 100 ug/kg after 4 days; format: organism-based; conditions: in vivo, 0.1 mg/kg, 96 h; how it was run: as §2
Mus musculus [4] = experiment: Toxicity in PS mouse allografted with mouse P388 cells assessed as survival at 0.8 ug/kg after 4 days; format: organism-based; conditions: in vivo, 0.0008 mg/kg, 96 h; how it was run: as §2
Mus musculus [5] = experiment: Toxicity in PS mouse allografted with mouse P388 cells assessed as change in body weight at 100 ug/kg relative to control; format: organism-based; conditions: in vivo, 0.1 mg/kg; how it was run: as §1
Mus musculus [6] = experiment: Toxicity in PS mouse allografted with mouse P388 cells assessed as change in body weight at 50 ug/kg relative to control; format: organism-based; conditions: in vivo, 0.05 mg/kg; how it was run: as §1
Mus musculus [7] = experiment: Toxicity in PS mouse allografted with mouse P388 cells assessed as survival at 50 ug/kg after 4 days; format: organism-based; conditions: in vivo, 0.05 mg/kg, 96 h; how it was run: as §2
Mus musculus [8] = experiment: Toxicity in PS mouse allografted with mouse P388 cells assessed as change in body weight at 0.4 ug/kg relative to control; format: organism-based; conditions: in vivo, 0.0004 mg/kg
How it was run: (§3)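 PS (P388 leukemia) mice, six per dose group. Toxicity read as the difference in grams between the weights of treated and control animals.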

Mus musculus [9] = experiment: Toxicity in PS mouse allografted with mouse P388 cells assessed as survival at 12.5 ug/kg after 4 days; format: organism-based; conditions: in vivo, 0.0125 mg/kg, 96 h; how it was run: as §2
Mus musculus [10] = experiment: Toxicity in PS mouse allografted with mouse P388 cells assessed as change in body weight at 25 ug/kg relative to control; format: organism-based; conditions: in vivo, 0.025 mg/kg; how it was run: as §1
Mus musculus [11] = experiment: Toxicity in PS mouse allografted with mouse P388 cells assessed as survival at 0.4 ug/kg after 4 days; format: organism-based; conditions: in vivo, 0.0004 mg/kg, 96 h; how it was run: as §2
P388 [12] = experiment: Antitumor activity against mouse P388 cells allografted in PS mouse assessed as median survival time at 100 ug/kg relative to control; format: functional
How it was run: (§4)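 P388 leukemia (PS) in mice, six mice started per dose group. Read-out is T/C: median survival time of the treated group divided by that of the untreated control group, expressed as a percent. The NIH protocol counts a compound as active when T/C > 125%.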

Mus musculus [13] = experiment: Toxicity in PS mouse allografted with mouse P388 cells assessed as survival at 6.2 ug/kg after 4 days; format: organism-based; conditions: in vivo, 0.0062 mg/kg, 96 h; how it was run: as §2
Mus musculus [14] = experiment: Toxicity in PS mouse allografted with mouse P388 cells assessed as change in body weight at 0.8 ug/kg relative to control; format: organism-based; conditions: in vivo, 0.0008 mg/kg; how it was run: as §3
P388 [15] = experiment: Antitumor activity against mouse P388 cells allografted in PS mouse assessed as median survival time at 0.8 ug/kg relative to control; format: functional; how it was run: as §4
Mus musculus [16] = experiment: Toxicity in PS mouse allografted with mouse P388 cells assessed as change in body weight at 1.6 ug/kg relative to control; format: organism-based; conditions: in vivo, 0.0016 mg/kg; how it was run: as §1
Mus musculus [17] = experiment: Toxicity in PS mouse allografted with mouse P388 cells assessed as survival at 3.1 ug/kg after 4 days; format: organism-based; conditions: in vivo, 0.0031 mg/kg, 96 h; how it was run: as §2
Mus musculus [18] = experiment: Toxicity in PS mouse allografted with mouse P388 cells assessed as change in body weight at 3.1 ug/kg relative to control; format: organism-based; conditions: in vivo, 0.0031 mg/kg; how it was run: as §1
P388 [19] = experiment: Antitumor activity against mouse P388 cells allografted in PS mouse assessed as median survival time at 6.2 ug/kg relative to control; format: functional; how it was run: as §4
P388 [20] = experiment: Antitumor activity against mouse P388 cells allografted in PS mouse assessed as median survival time at 50 ug/kg relative to control; format: functional; how it was run: as §4
P388 [21] = experiment: Antitumor activity against mouse P388 cells allografted in PS mouse assessed as median survival time at 1.6 ug/kg relative to control; format: functional; how it was run: as §4
P388 [22] = experiment: Antitumor activity against mouse P388 cells allografted in PS mouse assessed as median survival time at 0.2 ug/kg relative to control; format: functional; how it was run: as §4
Mus musculus [23] = experiment: Toxicity in PS mouse allografted with mouse P388 cells assessed as change in body weight at 0.2 ug/kg relative to control; format: organism-based; conditions: in vivo, 0.0002 mg/kg; how it was run: as §3
P388 [24] = experiment: Antitumor activity against mouse P388 cells allografted in PS mouse assessed as median survival time at 3.1 ug/kg relative to control; format: functional; how it was run: as §4
P388 [25] = experiment: Antitumor activity against mouse P388 cells allografted in PS mouse assessed as median survival time at 25 ug/kg relative to control; format: functional; how it was run: as §4
Mus musculus [26] = experiment: Toxicity in PS mouse allografted with mouse P388 cells assessed as survival at 0.2 ug/kg after 4 days; format: organism-based; conditions: in vivo, 0.0002 mg/kg, 96 h; how it was run: as §2
Mus musculus [27] = experiment: Toxicity in PS mouse allografted with mouse P388 cells assessed as change in body weight at 12.5 ug/kg relative to control; format: organism-based; conditions: in vivo, 0.0125 mg/kg; how it was run: as §1
P388 [28] = experiment: Antitumor activity against mouse P388 cells allografted in PS mouse assessed as median survival time at 0.4 ug/kg relative to control; format: functional; how it was run: as §4
Paracentrotus lividus = experiment: Antimitotic activity against sea urchin eggs assessed as drug level causing inhibition of mitosis; format: functional; conditions: Egg
Mus musculus [29] = experiment: Toxicity in PS mouse allografted with mouse P388 cells assessed as survival at 25 ug/kg after 4 days; format: organism-based; conditions: in vivo, 0.025 mg/kg, 96 h; how it was run: as §2
P388 [30] = experiment: Antitumor activity against mouse P388 cells allografted in PS mouse assessed as median survival time at 12.5 ug/kg relative to control; format: functional; how it was run: as §4
KB = experiment: Cytotoxicity against human KB cells; format: functional; conditions: read-out: ED50 (the source's name)
Mus musculus [31] = experiment: Toxicity in PS mouse allografted with mouse P388 cells assessed as survival at 400 ug/kg after 4 days; format: organism-based; conditions: in vivo, 0.4 mg/kg, 96 h; how it was run: as §2
P388 [32] = experiment: Antitumor activity against mouse P388 cells allografted in PS mouse assessed as median survival time at 400 ug/kg relative to control; format: functional; how it was run: as §4
Mus musculus [33] = experiment: Toxicity in PS mouse allografted with mouse P388 cells assessed as survival at 200 ug/kg after 4 days; format: organism-based; conditions: in vivo, 0.2 mg/kg, 96 h; how it was run: as §2
Mus musculus [34] = experiment: Toxicity in PS mouse allografted with mouse P388 cells assessed as change in body weight at 400 ug/kg relative to control; format: organism-based; conditions: in vivo, 0.4 mg/kg; how it was run: as §1
P388 [35] = experiment: Antitumor activity against mouse P388 cells allografted in PS mouse assessed as median survival time at 200 ug/kg relative to control; format: functional; how it was run: as §4
Mus musculus [36] = experiment: Toxicity in PS mouse allografted with mouse P388 cells assessed as change in body weight at 200 ug/kg relative to control; format: organism-based; conditions: in vivo, 0.2 mg/kg; how it was run: as §1

COc1cc2cc(c1Cl)NC(=O)/C=C/[C@]1(C)O[C@H]1[C@H](C)[C@@H]1C[C@@](O)(NC(=O)O1)[C@H](OC)/C=C/C=C(\C)C2
inhibition (Tubulin (Homo sapiens)): Active
Activity (Mus musculus [1]): 0.4 g
Activity (Mus musculus [2]): Non-toxic
Activity (Mus musculus [3]): Non-toxic
Activity (Mus musculus [4]): Non-toxic
Activity (Mus musculus [5]): 1.2 g
Activity (Mus musculus [6]): -0.3 g
Activity (Mus musculus [7]): Non-toxic
Activity (Mus musculus [8]): 0.1 g
Activity (Mus musculus [9]): Non-toxic
Activity (Mus musculus [10]): -0.5 g
Activity (Mus musculus [11]): Non-toxic
T/C (P388 [12]): 95%
Activity (Mus musculus [13]): Non-toxic
Activity (Mus musculus [14]): -0.1 g
T/C (P388 [15]): 90%
Activity (Mus musculus [16]): 0 g
Activity (Mus musculus [17]): Non-toxic
Activity (Mus musculus [18]): -0.2 g
T/C (P388 [19]): 115%
T/C (P388 [20]): 110%
T/C (P388 [21]): 100%
T/C (P388 [22]): 100%
Activity (Mus musculus [23]): 1 g
T/C (P388 [24]): 115%
T/C (P388 [25]): 110%
Activity (Mus musculus [26]): Non-toxic
Activity (Mus musculus [27]): -0.5 g
T/C (P388 [28]): 100%
Activity (Paracentrotus lividus): 1 µM
Activity (Mus musculus [29]): Non-toxic
T/C (P388 [30]): 110%
EC50 (KB): 0.019 µg/mL (≈ 0.0356 µM)

COc1cc2cc(c1Cl)N(C)C(=O)CC(O)C1(C)OC1C(C)C1CC(O)(NC(=O)O1)C(OC)/C=C/C=C(\C)C2 (stereo not given) [MAYTANSINOL]
inhibition (Tubulin (Homo sapiens)): Active
Activity (Mus musculus [1]): 0.5 g
Activity (Mus musculus [31]): Non-toxic
Activity (Mus musculus [3]): Non-toxic
Activity (Mus musculus [5]): 1.2 g
T/C (P388 [32]): 102%
Activity (Mus musculus [6]): -0.4 g
Activity (Mus musculus [7]): Non-toxic
Activity (Mus musculus [9]): Non-toxic
Activity (Mus musculus [10]): 0.5 g
T/C (P388 [12]): 105%
Activity (Mus musculus [13]): Non-toxic
Activity (Mus musculus [33]): Non-toxic
Activity (Mus musculus [34]): -2.6 g
Activity (Mus musculus [17]): Non-toxic
Activity (Mus musculus [18]): 0.9 g
T/C (P388 [35]): 112%
T/C (P388 [19]): 102%
T/C (P388 [20]): 112%
T/C (P388 [24]): 102%
T/C (P388 [25]): 94%
Activity (Mus musculus [27]): 1.5 g
Activity (Paracentrotus lividus): 1 ×10⁻⁵ mol/L
Activity (Mus musculus [36]): -1.8 g
Activity (Mus musculus [29]): Non-toxic
T/C (P388 [30]): 102%
EC50 (KB): 0.19 µg/mL (≈ 0.336 µM)

Source: ChEMBL document CHEMBL3244382, “Structural requirements for antileukemic activity among the naturally occurring and semisynthetic maytansinoids” (J Med Chem, 1978)
